How the values were obtained:
[1] = molecular target: T1, 5-hydroxytryptamine receptor 4 (Homo sapiens, UniProt Q13639); test: Antagonistic activity at human 5HT4 receptor expressed in HEK293 cells assessed as inhibition of 5-HT stimulated ADCY activity after 20 mins; type: functional, cell-based
In short: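 Membranes from HEK293 cells stably expressing human 5-HT4(b) at low level (400 fmol/mg). Adenylyl cyclase activity was stimulated by 1 µM 5-HT with 21 antagonist concentrations, 0.1 mM [α-32P]ATP, 4 mM MgCl2, 1 mM IBMX, GTP and ATP-regenerating system, 32 °C, 20 min. [32P]cAMP was isolated on Dowex/alumina columns. IC50 was fitted by non-linear regression and Kb calculated using 5-HT EC50.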

[2] = molecular target: T1, 5-hydroxytryptamine receptor 4; test: Displacement of [3H]GR113808 from human 5HT4 receptor expressed in HEK293 cells by liquid scintillation counting; type: cell-based
In short: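 Membranes from HEK293 line stably expressing human 5-HT4(b) at high level (5000 fmol/mg). Incubated with 0.3 nM [3H]GR113808 and 21 competitor concentrations in Tris-HCl pH 7.5, EDTA, EGTA, 2 mM MgCl2, ascorbate, 0.1% BSA, 100 µM GTP, room temperature 1 h. Filtered onto PEI-soaked filters, washed, scintillation counted. Ki derived from IC50 via Ki = IC50/(1+L/Kd).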

[3] = molecular target: T1, 5-hydroxytryptamine receptor 4; test: Antagonistic activity at human 5HT4 receptor expressed in HEK293 cells; type: functional, cell-based
[4] = Lipophilicity, log D of the compound in octanol buffer at pH 7.4; type: physicochemical
In short: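 Distribution between octanol and aqueous buffer at pH 7.4. Both phases were diluted and ligand concentration in each measured by HPLC. Not determined where micelles formed.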

D(1B) dopamine receptor = D(1B) dopamine receptor (Homo sapiens, UniProt P21918); test: Binding affinity to dopamine receptor D5
[5] = molecular target: 5-hydroxytryptamine receptor 3A (Homo sapiens, UniProt P46098); test: Binding affinity to 5HT3 receptor
[6] = molecular target: Alpha-2A adrenergic receptor (Homo sapiens, UniProt P08913); test: Binding affinity to alpha2A adrenergic receptor
[7] = molecular target: Alpha-2B adrenergic receptor (Homo sapiens, UniProt P18089); test: Binding affinity to alpha2B adrenergic receptor
Mu-type opioid receptor = Mu-type opioid receptor (Homo sapiens, UniProt P35372); test: Binding affinity to opioid receptor MOR
[8] = molecular target: 5-hydroxytryptamine receptor 1D (Homo sapiens, UniProt P28221); test: Binding affinity to 5HT1D receptor
[9] = Binding affinity to GABA receptor BDZ-site
[10] = molecular target: 5-hydroxytryptamine receptor 7 (Homo sapiens, UniProt P34969); test: Binding affinity to 5HT7 receptor
[11] = molecular target: Sodium-dependent dopamine transporter (Homo sapiens, UniProt Q01959); test: Binding affinity to DAT
[12] = molecular target: Muscarinic acetylcholine receptor M2 (Homo sapiens, UniProt P08172); test: Binding affinity to muscarinic acetylcholine receptor M2
Histamine H3 receptor = Histamine H3 receptor (Homo sapiens, UniProt Q9Y5N1); test: Binding affinity to Histamine receptor H3
[13] = molecular target: Beta-2 adrenergic receptor (Homo sapiens, UniProt P07550); test: Binding affinity to beta2 adrenergic receptor
[14] = molecular target: Sodium-dependent serotonin transporter (Homo sapiens, UniProt P31645); test: Binding affinity to SERT
[15] = molecular target: Delta-type opioid receptor (Homo sapiens, UniProt P41143); test: Binding affinity to opioid receptor DOR
[16] = molecular target: Alpha-1B adrenergic receptor (Homo sapiens, UniProt P35368); test: Binding affinity to Alpha-1B adrenergic receptor
[17] = molecular target: 5-hydroxytryptamine receptor 2C (Homo sapiens, UniProt P28335); test: Binding affinity to 5HT2C receptor
[18] = molecular target: 5-hydroxytryptamine receptor 1E (Homo sapiens, UniProt P28566); test: Binding affinity to 5HT1E receptor
[19] = molecular target: Kappa-type opioid receptor (Homo sapiens, UniProt P41145); test: Binding affinity to opioid receptor KOR
Histamine H2 receptor = Histamine H2 receptor (Homo sapiens, UniProt P25021); test: Binding affinity to Histamine receptor H2
[20] = molecular target: 5-hydroxytryptamine receptor 2B (Homo sapiens, UniProt P41595); test: Binding affinity to 5HT2B receptor
[21] = molecular target: 5-hydroxytryptamine receptor 2A (Homo sapiens, UniProt P28223); test: Binding affinity to 5HT2A receptor
[22] = molecular target: 5-hydroxytryptamine receptor 1A (Homo sapiens, UniProt P08908); test: Binding affinity to 5HT1A receptor
[23] = molecular target: 5-hydroxytryptamine receptor 6 (Homo sapiens, UniProt P50406); test: Binding affinity to 5HT6 receptor
[24] = molecular target: Alpha-1A adrenergic receptor (Homo sapiens, UniProt P35348); test: Binding affinity to alpha1A adrenergic receptor
[25] = molecular target: Muscarinic acetylcholine receptor M5 (Homo sapiens, UniProt P08912); test: Binding affinity to muscarinic acetylcholine receptor M5
Histamine H1 receptor = Histamine H1 receptor (Homo sapiens, UniProt P35367); test: Binding affinity to Histamine receptor H1
[26] = molecular target: Muscarinic acetylcholine receptor M3 (Homo sapiens, UniProt P20309); test: Binding affinity to muscarinic acetylcholine receptor M3
D(4) dopamine receptor = D(4) dopamine receptor (Homo sapiens, UniProt P21917); test: Binding affinity to dopamine receptor D4
[27] = molecular target: 5-hydroxytryptamine receptor 1B (Homo sapiens, UniProt P28222); test: Binding affinity to 5HT1B receptor
[28] = molecular target: Beta-3 adrenergic receptor (Homo sapiens, UniProt P13945); test: Binding affinity to beta3 adrenergic receptor
[29] = molecular target: Alpha-1D adrenergic receptor (Homo sapiens, UniProt P25100); test: Binding affinity to Alpha-1D adrenergic receptor
[30] = molecular target: Beta-1 adrenergic receptor (Homo sapiens, UniProt P08588); test: Binding affinity to beta1 adrenergic receptor
D(3) dopamine receptor = D(3) dopamine receptor (Homo sapiens, UniProt P35462); test: Binding affinity to dopamine receptor D3
[31] = Binding affinity to GABA-A receptor muscimol site
[32] = molecular target: Muscarinic acetylcholine receptor M4 (Homo sapiens, UniProt P08173); test: Binding affinity to muscarinic acetylcholine receptor M4
[33] = molecular target: Alpha-2C adrenergic receptor (Homo sapiens, UniProt P18825); test: Binding affinity to Alpha-2C adrenergic receptor
D(2) dopamine receptor = D(2) dopamine receptor (Homo sapiens, UniProt P14416); test: Binding affinity to dopamine receptor D2
[34] = molecular target: Muscarinic acetylcholine receptor M1 (Homo sapiens, UniProt P11229); test: Binding affinity to muscarinic acetylcholine receptor M1
Histamine H4 receptor = Histamine H4 receptor (Homo sapiens, UniProt Q9H3N8); test: Binding affinity to Histamine receptor H4
[35] = Binding affinity to opioid receptor Sigma2
[36] = molecular target: 5-hydroxytryptamine receptor 5A (Homo sapiens, UniProt P47898); test: Binding affinity to 5HT5A receptor
D(1A) dopamine receptor = D(1A) dopamine receptor (Homo sapiens, UniProt P21728); test: Binding affinity to dopamine receptor D1

T1 sequence (Q13639 whole entry): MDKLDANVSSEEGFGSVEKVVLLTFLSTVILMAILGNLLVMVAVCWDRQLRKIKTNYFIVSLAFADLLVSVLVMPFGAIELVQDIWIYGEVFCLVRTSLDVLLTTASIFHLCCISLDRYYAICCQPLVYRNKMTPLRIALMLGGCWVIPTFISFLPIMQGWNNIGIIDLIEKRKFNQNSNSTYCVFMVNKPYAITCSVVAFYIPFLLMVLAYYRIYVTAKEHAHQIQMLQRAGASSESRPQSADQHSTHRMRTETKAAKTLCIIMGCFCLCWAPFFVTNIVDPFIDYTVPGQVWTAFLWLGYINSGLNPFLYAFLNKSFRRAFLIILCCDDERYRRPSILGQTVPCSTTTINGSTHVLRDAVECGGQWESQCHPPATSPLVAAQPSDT
Delta-type opioid receptor, sequence (P41143 whole entry): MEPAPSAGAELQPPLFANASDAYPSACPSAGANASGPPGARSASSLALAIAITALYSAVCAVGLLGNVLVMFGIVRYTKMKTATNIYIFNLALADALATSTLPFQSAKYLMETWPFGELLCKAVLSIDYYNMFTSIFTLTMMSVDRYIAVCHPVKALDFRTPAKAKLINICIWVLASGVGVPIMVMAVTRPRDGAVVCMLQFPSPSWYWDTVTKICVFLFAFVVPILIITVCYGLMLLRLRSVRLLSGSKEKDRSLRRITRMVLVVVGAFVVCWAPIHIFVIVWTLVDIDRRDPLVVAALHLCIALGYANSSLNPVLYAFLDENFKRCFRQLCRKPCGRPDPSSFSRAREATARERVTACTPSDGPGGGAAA
Alpha-1A adrenergic receptor, sequence (P35348 whole entry): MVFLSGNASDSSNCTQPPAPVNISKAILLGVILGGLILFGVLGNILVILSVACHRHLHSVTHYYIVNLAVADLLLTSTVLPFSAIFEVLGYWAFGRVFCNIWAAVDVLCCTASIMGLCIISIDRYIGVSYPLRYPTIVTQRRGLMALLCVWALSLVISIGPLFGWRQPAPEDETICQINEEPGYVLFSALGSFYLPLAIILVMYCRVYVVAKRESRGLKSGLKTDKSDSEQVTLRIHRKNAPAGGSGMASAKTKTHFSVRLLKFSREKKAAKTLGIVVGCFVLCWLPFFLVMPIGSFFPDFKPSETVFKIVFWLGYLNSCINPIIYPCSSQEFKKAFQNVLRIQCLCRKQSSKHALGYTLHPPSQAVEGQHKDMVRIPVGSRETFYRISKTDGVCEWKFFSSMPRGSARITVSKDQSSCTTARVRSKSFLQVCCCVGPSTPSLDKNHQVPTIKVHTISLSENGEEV
Alpha-2A adrenergic receptor, sequence (P08913 whole entry): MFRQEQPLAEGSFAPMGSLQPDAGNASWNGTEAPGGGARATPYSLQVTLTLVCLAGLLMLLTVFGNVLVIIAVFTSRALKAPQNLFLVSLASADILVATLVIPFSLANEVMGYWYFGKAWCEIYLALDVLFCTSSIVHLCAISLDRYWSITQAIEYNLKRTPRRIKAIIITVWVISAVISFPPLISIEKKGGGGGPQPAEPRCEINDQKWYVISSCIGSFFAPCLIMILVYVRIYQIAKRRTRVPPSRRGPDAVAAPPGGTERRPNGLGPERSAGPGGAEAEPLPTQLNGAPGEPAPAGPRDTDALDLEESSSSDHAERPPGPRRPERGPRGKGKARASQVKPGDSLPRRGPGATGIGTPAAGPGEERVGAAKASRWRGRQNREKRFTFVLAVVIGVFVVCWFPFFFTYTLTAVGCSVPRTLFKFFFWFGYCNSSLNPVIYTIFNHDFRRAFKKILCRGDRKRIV
Beta-1 adrenergic receptor, sequence (P08588 whole entry): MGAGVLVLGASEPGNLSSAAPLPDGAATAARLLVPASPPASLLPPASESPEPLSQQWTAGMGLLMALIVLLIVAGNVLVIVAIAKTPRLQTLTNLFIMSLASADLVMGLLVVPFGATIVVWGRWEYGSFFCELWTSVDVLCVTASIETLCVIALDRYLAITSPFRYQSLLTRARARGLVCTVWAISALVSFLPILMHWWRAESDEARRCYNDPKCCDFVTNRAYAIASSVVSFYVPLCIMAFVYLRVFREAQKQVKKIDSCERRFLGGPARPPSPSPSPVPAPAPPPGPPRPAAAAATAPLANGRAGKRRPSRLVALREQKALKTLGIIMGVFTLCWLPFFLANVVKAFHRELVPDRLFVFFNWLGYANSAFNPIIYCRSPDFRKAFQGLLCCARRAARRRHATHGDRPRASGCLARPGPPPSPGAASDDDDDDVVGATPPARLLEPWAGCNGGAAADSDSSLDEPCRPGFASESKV
Sodium-dependent serotonin transporter, sequence (P31645 whole entry): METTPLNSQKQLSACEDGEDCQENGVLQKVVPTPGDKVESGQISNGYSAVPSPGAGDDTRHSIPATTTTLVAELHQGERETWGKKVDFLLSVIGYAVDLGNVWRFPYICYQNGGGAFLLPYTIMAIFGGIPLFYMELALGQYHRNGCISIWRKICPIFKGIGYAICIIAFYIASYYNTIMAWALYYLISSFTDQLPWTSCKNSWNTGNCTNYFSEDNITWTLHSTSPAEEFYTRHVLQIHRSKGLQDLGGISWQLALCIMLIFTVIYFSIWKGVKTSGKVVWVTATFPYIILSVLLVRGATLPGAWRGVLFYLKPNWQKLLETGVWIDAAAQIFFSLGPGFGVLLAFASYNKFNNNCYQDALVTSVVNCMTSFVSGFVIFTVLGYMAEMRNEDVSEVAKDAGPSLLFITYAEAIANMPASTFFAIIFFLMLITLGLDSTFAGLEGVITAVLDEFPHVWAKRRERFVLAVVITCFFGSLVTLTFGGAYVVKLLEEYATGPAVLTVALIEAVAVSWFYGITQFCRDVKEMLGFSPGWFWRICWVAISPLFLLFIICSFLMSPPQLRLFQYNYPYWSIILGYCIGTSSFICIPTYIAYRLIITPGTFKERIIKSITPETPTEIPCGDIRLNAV
Beta-3 adrenergic receptor, sequence (P13945 whole entry): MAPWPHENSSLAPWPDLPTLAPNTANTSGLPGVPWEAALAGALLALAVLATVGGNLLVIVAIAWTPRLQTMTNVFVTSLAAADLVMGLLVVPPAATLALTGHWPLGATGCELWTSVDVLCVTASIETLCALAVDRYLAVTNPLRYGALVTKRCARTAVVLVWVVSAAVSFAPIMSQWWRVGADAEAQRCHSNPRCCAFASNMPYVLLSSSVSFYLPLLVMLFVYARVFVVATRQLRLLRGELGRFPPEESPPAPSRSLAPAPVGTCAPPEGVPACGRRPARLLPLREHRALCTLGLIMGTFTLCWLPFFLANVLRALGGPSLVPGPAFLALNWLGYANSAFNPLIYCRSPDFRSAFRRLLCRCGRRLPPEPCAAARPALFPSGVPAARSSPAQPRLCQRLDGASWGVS
Histamine H2 receptor, sequence (P25021 whole entry): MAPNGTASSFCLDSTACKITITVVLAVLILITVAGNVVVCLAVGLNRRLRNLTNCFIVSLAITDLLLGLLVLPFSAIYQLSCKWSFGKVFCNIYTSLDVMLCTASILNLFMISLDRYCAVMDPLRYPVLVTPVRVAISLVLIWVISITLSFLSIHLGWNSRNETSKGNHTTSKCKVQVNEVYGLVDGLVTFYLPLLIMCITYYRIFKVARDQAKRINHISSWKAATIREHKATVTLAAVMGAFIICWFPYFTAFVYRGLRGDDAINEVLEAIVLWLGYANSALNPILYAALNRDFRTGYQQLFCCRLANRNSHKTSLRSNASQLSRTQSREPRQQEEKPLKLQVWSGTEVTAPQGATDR
Histamine H4 receptor, sequence (Q9H3N8 whole entry): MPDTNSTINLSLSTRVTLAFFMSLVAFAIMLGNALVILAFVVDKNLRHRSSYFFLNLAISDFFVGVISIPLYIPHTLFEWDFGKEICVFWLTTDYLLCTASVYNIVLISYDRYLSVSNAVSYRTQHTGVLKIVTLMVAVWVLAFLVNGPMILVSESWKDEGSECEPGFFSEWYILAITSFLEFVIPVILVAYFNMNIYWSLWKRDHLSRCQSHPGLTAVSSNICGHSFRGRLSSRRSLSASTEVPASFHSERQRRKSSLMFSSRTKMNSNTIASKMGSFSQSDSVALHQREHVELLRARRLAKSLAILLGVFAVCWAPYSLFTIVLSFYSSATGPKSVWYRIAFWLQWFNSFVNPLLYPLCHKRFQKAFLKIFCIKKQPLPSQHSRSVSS
D(4) dopamine receptor, sequence (P21917 whole entry): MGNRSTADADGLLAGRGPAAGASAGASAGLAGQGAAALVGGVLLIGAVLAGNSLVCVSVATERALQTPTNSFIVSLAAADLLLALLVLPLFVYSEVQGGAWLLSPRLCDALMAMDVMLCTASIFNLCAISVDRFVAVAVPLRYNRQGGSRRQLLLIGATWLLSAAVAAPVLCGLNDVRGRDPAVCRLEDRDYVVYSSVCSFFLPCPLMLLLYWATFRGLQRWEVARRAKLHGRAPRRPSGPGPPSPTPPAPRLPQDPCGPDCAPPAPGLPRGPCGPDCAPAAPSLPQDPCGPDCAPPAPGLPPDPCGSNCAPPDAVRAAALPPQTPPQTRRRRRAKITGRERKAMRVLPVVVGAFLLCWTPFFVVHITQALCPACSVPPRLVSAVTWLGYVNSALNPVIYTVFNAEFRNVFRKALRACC
5-hydroxytryptamine receptor 2C, sequence (P28335 whole entry): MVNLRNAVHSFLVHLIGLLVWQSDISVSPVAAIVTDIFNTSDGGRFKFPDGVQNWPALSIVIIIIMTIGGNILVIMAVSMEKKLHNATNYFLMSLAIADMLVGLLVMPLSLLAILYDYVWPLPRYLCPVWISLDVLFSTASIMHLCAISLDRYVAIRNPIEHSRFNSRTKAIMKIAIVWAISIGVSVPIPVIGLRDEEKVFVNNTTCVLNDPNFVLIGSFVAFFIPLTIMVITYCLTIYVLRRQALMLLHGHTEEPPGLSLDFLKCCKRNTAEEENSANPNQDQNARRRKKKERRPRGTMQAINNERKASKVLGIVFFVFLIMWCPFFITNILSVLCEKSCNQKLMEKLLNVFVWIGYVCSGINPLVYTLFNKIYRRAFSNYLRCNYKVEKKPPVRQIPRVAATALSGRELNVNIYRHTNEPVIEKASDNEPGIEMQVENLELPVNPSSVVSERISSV

CC(C)(C)OC(=O)CCCN1CCC(CNC(=O)c2c3n(c4ccccc24)CCCO3)CC1 showed a pKb [1] of 9.47 and a Ki [2] of 0.234 nM.

With O=C(O)CCCCCCCCCCCN1CCC(CNC(=O)c2c3n(c4ccccc24)CCCO3)CC1 the pKb [1] was 8.97 and the Ki [2] was 2.45 nM.

In the case of O=C(O)CCCN1CCC(CNC(=O)c2c[nH]c3ccccc23)CC1, the Ki [3] is reported as 3.63 µM and the pKb [1] is reported as 4.62.

With O=C(CCCCN1CCC(CNC(=O)c2c3n(c4ccccc24)CCCO3)CC1)OCc1ccccc1 the pKb [1] was 10.2 and the Ki [2] was 0.00145 nM.

O=C(O)CCCN1CCC(CNC(=O)c2c3n(c4ccccc24)CCCO3)CC1 gave a pKb [1] of 7.96, a Ki [2] of 2 nM and a logD [4] of -1.2.

In the case of COC(=O)CCCCCCCCCN1CCC(CNC(=O)c2c3n(c4ccccc24)CCCO3)CC1, the pKb [1] is reported as 9.33 and the Ki [2] is reported as 0.195 nM.

CC(C)(C)C(=O)OCOC(=O)CCCCCN1CCC(CNC(=O)c2c3n(c4ccccc24)CCCO3)CC1 showed a pKb [1] of 9.83 and a Ki [2] of 0.0646 nM.

For O=C(O)CCCCCN1CCC(CNC(=O)c2c3n(c4ccccc24)CCCO3)CC1, the Ki (D(1B) dopamine receptor) was > 10 µM, the Ki [5] was > 10 µM and the Ki [6] was > 10 µM. For the same molecule, the Ki [7] was > 10 µM, the Ki (Mu-type opioid receptor) was > 10 µM and the Ki [8] was > 10 µM. For the same molecule, the pKi [9] was < 5, the Ki [10] was > 10 µM and the Ki [11] was > 10 µM. The Ki [12] was > 10 µM, the Ki (Histamine H3 receptor) was > 10 µM and the Ki [13] was > 10 µM. The Ki [14] was > 10 µM, the Ki [15] was > 10 µM and the Ki [16] was > 10 µM. For the same molecule, the Ki [17] was > 10 µM, the Ki [18] was > 10 µM and the Ki [19] was > 10 µM. For the same molecule, the Ki (Histamine H2 receptor) was > 10 µM, the Ki [20] was > 10 µM and the Ki [21] was > 10 µM. For the same molecule, the Ki [22] was > 10 µM, the Ki [23] was > 10 µM and the Ki [24] was > 10 µM. The pKb [1] was 7.94, the Ki [2] was 1.55 nM and the Ki [25] was > 10 µM. For the same molecule, the Ki (Histamine H1 receptor) was > 10 µM, the Ki [26] was > 10 µM and the Ki (D(4) dopamine receptor) was > 10 µM. For the same molecule, the Ki [27] was > 10 µM, the Ki [28] was > 10 µM and the Ki [29] was > 10 µM. The Ki [30] was > 10 µM, the Ki (D(3) dopamine receptor) was > 10 µM and the logD [4] was -1.3. The pKi [31] was < 5, the Ki [32] was > 10 µM and the Ki [33] was > 10 µM. The Ki (D(2) dopamine receptor) was > 10 µM, the Ki [34] was > 10 µM and the Ki (Histamine H4 receptor) was > 10 µM. For the same molecule, the pKi [35] was < 5, the Ki [36] was > 10 µM and the Ki (D(1A) dopamine receptor) was > 10 µM.

In the case of CCCCN1CCC(CNC(=O)c2c3n(c4ccccc24)CCCO3)CC1 [PIBOSEROD], the pKb [1] is reported as 9.26, the Ki [2] is reported as 0.0525 nM and the logD [4] is reported as 2.2.

For O=C(O)CCCN1CCC(COC(=O)c2c[nH]c3ccccc23)CC1, the Ki [3] was 0.000813 µM and the pKb [1] was 8.16.

In the case of O=C(O)CN1CCC(CNC(=O)c2c3n(c4ccccc24)CCCO3)CC1, the pKb [1] is reported as 7.91, the Ki [2] is reported as 2.82 nM and the logD [4] is reported as -1.1.

Molecule O=C(O)CCN1CCC(CNC(=O)c2c3n(c4ccccc24)CCCO3)CC1 has a pKb [1] of 8.08, a Ki [2] of 1.12 nM and a logD [4] of -1.3.

With CCOC(=O)CCCN1CCC(CNC(=O)c2c[nH]c3ccccc23)CC1 the Ki [3] was 0.107 µM and the pKb [1] was 5.84.

— ChEMBL document CHEMBL1629440, “Synthesis and pharmacological properties of novel hydrophilic 5-HT4 receptor antagonists” (Bioorg Med Chem, 2010)
